In the library only some 4.8% were active in any assay of this set; here they are far more common.
WT yeast gro inh: growth inhibition of WT yeast, mitochondrial fusion screen; mitochondrial fusion phenotypic screen, WT strain; inhibition, % at 10 µM; actives 2.1% (n = 190,000); AID 1362; in the data active = inhibition above about 58%; tested in S. cerevisiae
Efflux pump mplx: inhibitors of Candida antifungal efflux pumps expressed in yeast; actives 0.44% (n = 330,000); S. cerevisiae Candida pump triplex, Nile Red efflux; inhibition, % at 10 µM; AID 485275;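 active = plate passing quality check with inhibition over a set limit, or well fluorescence over plate mean plus 4 SD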;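 note: Nile Red retained in pooled yeast measured as flow cytometry median fluorescence; higher means more Nile Red kept so more efflux inhibition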
Beta cell apopt: blocks beta cell apoptosis; INS-1E cytokine-induced death, ATP luminescence, 48 h; percent of positive-control rescue, neutral wells zero; protection from apoptosis, % (no concentration beside the values); actives 0.8% (n = 300,000);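 active = Every replicate reaches about 75%, or at least half do and their mean reaches it too, limit read from the data; inconclusive = At least half of replicates reach the limit but their mean does not; inactive = Under half of replicates reach the limit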;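 note: higher means more ATP so stronger rescue from cytokine killing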
Mot1-301 SUMO: SUMOylation pathway inhibition by Mot1-301 growth rescue. S. cerevisiae Mot1-301 growth rescue, ATP luminescence, 38.5C; percent above DMSO median, 100 means doubled. AID 2716. actives 1% (n = 320,000). growth rescue, % at 18.8 µM;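 active = every valid replicate shows activation above 250% relative to neutral control wells; inactive = the rest, any valid replicate at or below 250%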
T cruzi repl: T. cruzi replication inhibition. actives 1.4% (n = 300,000). T. cruzi beta-gal in NIH3T3, luminescence, 90 h. inhibition, % (test concentration not listed);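 active = mean inhibition across valid replicates above about 55%, limit read from the data; inconclusive = mean below that limit but half or more replicates reach it; inactive = mean below it, under half of replicates reach it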;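 note: signal also drops with host cell toxicity which is not excluded here; higher percent means less beta-gal luminescence so fewer parasites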
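System – NIH/3T3 host cells with β-galactosidase reporter T. cruzi · Doses – single 50 nL compound addition per well in DMSO · Reagent – 5000 T. cruzi trypomastigotes/well · Medium – Low-serum DMEM with 2% FBS · Timing – ≥90 h infection period, 3 h prior cell attachment · Evaluation – parasite load inhibition, % · Technique – GalScreen luminescence, 60 min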
CSC inhib: blocks cancer stem cells; cancer stem cell-like cells viability, luminescence; inhibition, % at 7.5 µM; actives 1.1% (n = 300,000); in the data active = inhibition above about 75%; inconclusive = no clear call, values can overlap the other calls; tested in HMLE shEcad cells
Mot1 SUMO dose: yeast SUMO pathway inhibition in dose response; shares compounds with Mot1-301 SUMO; S. cerevisiae Mot1-301 galactose growth, ATP luminescence, 24 h; -100 = growth of slx-deleted rescue strain; growth activity, percent, % at 42 µM; 2,300 tested, under 10 active; AID 493004;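 active = Signal drops as the depositor expects, and the fitted half-maximal dose is no more than ten times the top valid tested dose; inconclusive = Poor fit, or a flat curve whose signal drops by 30% to 70%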;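 note: more negative values mean stronger growth rescue toward the control strain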
Each line names hits and unclear results; the compound was inactive in the other large screens (follow-up assays come after a bar, where shown).

Cc1cc(C(=O)NCc2ccc3c(c2)OCO3)ccc1[N+](=O)[O-]	none (no result: WT yeast gro inh)
Cc1ccccc1NC(=O)c1ccccc1NC(=O)c1ccco1	Mot1-301 SUMO 402 | Mot1 SUMO dose inactive
CC(C)(C)NC(=S)NCc1cccnc1	Mot1-301 SUMO 978 (no result: CSC inhib) | Mot1 SUMO dose inactive
CN1CCN(c2ccc(S(=O)(=O)N3CCCCC3)cc2NC(=O)c2ccc(F)cc2F)CC1	none
COc1ccccc1C(CNC(=O)c1oc2ccccc2c1C)N1CCCC1 (stereo not given)	none (no result: WT yeast gro inh, T cruzi repl)
Cc1ccccc1Cn1cc(NC(=O)c2cc3nc(-c4ccco4)cc(C(F)(F)F)n3n2)cn1	Mot1-301 SUMO 360 | Mot1 SUMO dose inactive
COC(CNC(=O)c1cn(C)c2ccc(S(=O)(=O)N3CCOCC3)cc2c1=O)OC	Mot1-301 SUMO 606 (no result: WT yeast gro inh) | Mot1 SUMO dose inactive
COc1cc(/C=N/Nc2nnc3c(n2)[nH]c2ccccc23)ccc1O	none
CCOC(=O)N1CCN(S(=O)(=O)c2ccc(Br)s2)CC1	Mot1-301 SUMO 365 | Mot1 SUMO dose inactive
COc1cccc(CNC(=O)COC(=O)CCCNC(=O)c2ccc(Cl)cc2)c1	none (no result: WT yeast gro inh)
CCOC(=O)C1CCN(C(=O)c2ccc3c(c2)NC(=O)/C(=C/c2ccccc2)S3)CC1	Mot1-301 SUMO 405 (no result: WT yeast gro inh) | Mot1 SUMO dose inactive
O=C(NCc1cccnc1)Nc1ccccc1	Mot1-301 SUMO 564 | Mot1 SUMO dose inactive
CCn1cc([N+](=O)[O-])c(C(=O)N2N=C3/C(=C/c4cccs4)CCCC3C2c2cccs2)n1 (stereo not given)	none
O=C(CN(C(=O)CCC(=O)Nc1ccccn1)c1ccc(F)cc1)NCc1ccc(F)cc1	none (no result: WT yeast gro inh)
O=C(O)CCc1ccc(-c2cccs2)n1NC(=O)c1cccs1	Mot1-301 SUMO active | Mot1 SUMO dose inactive
COc1ccc(-c2nc(-c3cccc(C)c3)nc(N3CCN(C)CC3)c2C#N)cc1	none
Oc1cccc(/C=N/N2CCN(c3ccccn3)CC2)c1	Mot1-301 SUMO 547 (no result: WT yeast gro inh) | Mot1 SUMO dose inactive
COc1ccc(-c2oc3ccc(-c4cc(OC)c(OC)c(OC)c4)cc3c2C(=O)c2ccc(OC)nc2)cc1	Mot1-301 SUMO 813 (no result: WT yeast gro inh) | Mot1 SUMO dose inactive
CN(C(=O)c1cc(S(=O)(=O)N2CCOCC2)cs1)c1ccccc1	none (no result: WT yeast gro inh)
Cc1c(NC(=O)C(C)Sc2nnc(-c3ccccc3)o2)c(=O)n(-c2ccccc2)n1C (stereo not given)	Mot1-301 SUMO 373 | Mot1 SUMO dose inactive
O=C(COc1coc(CN2CCN(c3ccccc3F)CC2)cc1=O)NCC1CCCO1 (stereo not given)	none (no result: WT yeast gro inh, Beta cell apopt)
O=C(O)c1ccc(/C=C/c2nc3sc4c(c3c(=O)[nH]2)CCC4)cc1	none
O=C(OCc1cccc(Cl)c1)c1cc(S(=O)(=O)N2CCCCC2)ccc1N1CCOCC1	none (no result: WT yeast gro inh)
CC(NC(=O)C1CCCCC1)C(=O)NC1=NCCS1 (stereo not given)	Mot1-301 SUMO 566 | Mot1 SUMO dose inactive
COC(=O)c1ccc(Nc2c([N+](=O)[O-])c(=O)oc3ccccc23)cc1	none (no result: WT yeast gro inh)
Cc1ccc(S(=O)(=O)n2cccc2C)cc1	Mot1-301 SUMO 688 (no result: WT yeast gro inh) | Mot1 SUMO dose inactive
CCOC(=O)c1cc2c(ccn2-c2ccc(F)cc2)n1CC(=O)N1CCN(C(=O)c2ccco2)CC1	Mot1-301 SUMO 378 | Mot1 SUMO dose inactive
O=C(O)CCc1ccc(-c2cccs2)n1NC(=O)c1ccc(O)cc1	none
CCn1c(SCc2nc3ccccc3[nH]2)nnc1-c1cccnc1	Mot1-301 SUMO 635 | Mot1 SUMO dose inactive
O=C(CSc1ccccc1)NNC(=O)c1ccccc1O	none (no result: WT yeast gro inh)
CN(Cc1ccc(OCC(O)CN(C)Cc2ccccc2)cc1)Cc1nccn1C (stereo not given)	none (no result: WT yeast gro inh)
S=C(NCCCc1ccccc1)Nc1ccccc1	none (no result: WT yeast gro inh, T cruzi repl)
Cn1c(=O)[nH]c(=O)c2c1nc(SCCCO)n2CCCc1ccccc1	none (no result: WT yeast gro inh)
O=[N+]([O-])c1nn(-c2ccc3c(c2)OCCO3)n(O)c1=NC1CCCCC1	none
CCCn1nc(C(=O)NNC(=O)c2cc(S(=O)(=O)NC)ccc2Br)c2ccccc2c1=O	Mot1-301 SUMO 549 (no result: WT yeast gro inh) | Mot1 SUMO dose inactive
Cc1nc2sc(C(c3ccccc3)N3CCC(O)CC3)c(O)n2n1 (stereo not given)	Mot1-301 SUMO active | Mot1 SUMO dose inactive
COc1ccc(C)cc1NC(=O)Cn1c(=O)oc2ccccc21	Mot1-301 SUMO 486 (no result: WT yeast gro inh) | Mot1 SUMO dose inactive
Fc1ccc(-c2n[nH]c(=S)n2CC2CCCO2)cc1 (stereo not given)	Mot1-301 SUMO 393 (no result: CSC inhib) | Mot1 SUMO dose inactive
COc1ccc(C(=S)N2CCN(S(=O)(=O)c3ccccc3)CC2)cc1	none (no result: WT yeast gro inh)
Cc1ccc(OCC(=O)N(Cc2ccccc2)c2c(N)n(Cc3ccccc3)c(=O)[nH]c2=O)c(C)c1	none (no result: WT yeast gro inh)
Nc1ccnc(=O)[nH]1	Mot1-301 SUMO 654 (no result: WT yeast gro inh) | Mot1 SUMO dose inactive
Cc1nn2c(N3CCN(C4CCCC4)CC3)cc(C(C)(C)C)nc2c1-c1ccccc1	none
Cc1ccccc1NC(=O)c1cccc(Cn2cc(Br)c([N+](=O)[O-])n2)c1	none
Cc1cccc(NS(=O)(=O)c2cc(NC(=O)CC(=O)c3ccc([N+](=O)[O-])cc3)ccc2C)c1	none (no result: Efflux pump mplx, Beta cell apopt, Mot1-301 SUMO, CSC inhib)
CC(=O)Nc1cccc2c1C(=O)N(c1ccccc1C)C2=O	Mot1-301 SUMO 518 | Mot1 SUMO dose inactive
COc1ccc(C)cc1S(=O)(=O)N1CCC(C(=O)NC2CCCC2)CC1	none (no result: WT yeast gro inh, Beta cell apopt)
CCCC(=O)NC(C)c1nc2ccccc2[nH]1 (stereo not given)	Mot1-301 SUMO 595 | Mot1 SUMO dose inactive
Cc1ccc(Cn2ncc(Cl)c(Cl)c2=O)cc1	none
O=C(c1cccs1)N(C(=O)c1cccs1)c1ccc(Br)cn1	Mot1-301 SUMO 482 | Mot1 SUMO dose inactive
O=C(c1ccccc1F)N1CCN=C1SCc1cccnc1	Mot1-301 SUMO 569 (no result: Beta cell apopt) | Mot1 SUMO dose inactive
NC(Cc1ccc2nonc2c1)C(=O)O (stereo not given)	none
COc1cccc(CN2C(=O)[C@H]3Cc4c([nH]c5ccccc45)C(C)(C)N3C2=O)c1	none (no result: WT yeast gro inh, Efflux pump mplx)
CCOC(=O)N1CCN(S(=O)(=O)c2ccc(C)c(C)c2)CC1	WT yeast gro inh 81, Mot1-301 SUMO 388 (no result: CSC inhib) | Mot1 SUMO dose inactive
C#C[C@]1(O)CC[C@H]2[C@@H]3[C@H](C)CC4=C(CCC(=O)C4)[C@H]3CC[C@@]21C	none (no result: WT yeast gro inh, Beta cell apopt)
CC1CC(C)CN(c2ncnc3c2cnn3-c2ccc(Cl)cc2)C1 (stereo not given)	WT yeast gro inh 61.6 (no result: Beta cell apopt)

Assay outcomes (PubChem)
